ChEMBL document CHEMBL1275442, “Pharmacokinetics and tissue distribution of anidulafungin in rats” (Antimicrob Agents Chemother, 2008)

Key:
[1] = tested on: Kidney; experiment: Drug level in Long Evans rat kidney assessed as low disposition of radioactivity per gram of tissue at 5 mg/kg, iv administered as single bolus dose measured 0.5 hrs postdose by autoradiography; format: ADME, organism-based; set-up: dose 5 mg/kg, route intravenous; conditions: in vivo
In short: (§1)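 Male pigmented Long Evans (HsdBlu:LE) rats, 7.5 weeks old, 202 to 217 g, single iv [¹⁴C]anidulafungin; one rat per sampling time. Euthanized by isoflurane and cardiac-puncture exsanguination. Sagittal whole-body sections quantified by phosphorimaging autoradiography, single samples corrected for section thickness across multiple sections per tissue. Concentrations (μg eq/g drug-derived radioactivity) interpolated from least-squares standard curves per scan.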

[2] = tested on: Cerebrospinal fluid; experiment: Half life in F344 rat cerebrospinal fluid assessed as total compound-derived radioactivity at 5 mg/kg, iv administered as single bolus dose […]; format: ADME, organism-based; set-up: dose 5 mg/kg, route intravenous; conditions: in vivo
In short: (§2)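 Male F344 rats, 10 to 11 weeks old and 223.6 to 243.8 g, got one iv dose of [14C]anidulafungin at 5 mg/kg over about 5 min. Blood, CSF, kidney, liver, lung, quadriceps, spleen and skin were sampled predose and at 0.083 to 72 h, 3 rats per time. Total radioactivity (parent plus metabolites) was measured by liquid scintillation counting. Parameters were noncompartmental, from a composite mean profile.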

[3] = tested on: Zone of skin; experiment: Half life in F344 rat skin assessed as total compound-derived radioactivity at 5 mg/kg, iv administered as single bolus dose […]; format: ADME, organism-based; set-up: dose 5 mg/kg, route intravenous; conditions: in vivo; in short: as §2
[4] = tested on: Spleen; experiment: AUC (0 to infinity) in F344 rat spleen assessed as total compound-derived radioactivity per gram of tissue at 5 mg/kg, iv administered as single bolus dose […]; format: ADME, organism-based; set-up: time infinity, dose 5 mg/kg, route intravenous; conditions: in vivo
In short: (§3)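 Same F344 study: single 5 mg/kg IV [¹⁴C]anidulafungin given over about 5 min. Total drug-derived radioactivity (parent plus metabolites) counted by liquid scintillation, in […]. Noncompartmental analysis of the composite mean profile.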

[5] = tested on: Cerebrospinal fluid; experiment: AUC (0 to 24 hrs) in F344 rat cerebrospinal fluid assessed as total compound-derived radioactivity per gram of tissue at 5 mg/kg, iv administered as single bolus dose […]; format: ADME, organism-based; set-up: time < 24 hr, dose 5 mg/kg, route intravenous; conditions: in vivo; in short: as §3
[6] = tested on: Blood; experiment: AUC (0 to 24 hrs) in F344 rat blood assessed as total compound-derived radioactivity per gram of tissue at 5 mg/kg, iv administered as single bolus dose […]; format: ADME, organism-based; set-up: time < 24 hr, dose 5 mg/kg, route intravenous; conditions: in vivo; in short: as §3
[7] = tested on: Plasma; experiment: AUC (0 to 24 hrs) in F344 rat plasma assessed as total compound-derived radioactivity per gram of tissue at 5 mg/kg, iv administered as single bolus dose […]; format: ADME, organism-based; set-up: time < 24 hr, dose 5 mg/kg, route intravenous; conditions: in vivo; in short: as §3
[8] = tested on: Liver; experiment: Tmax in F344 rat liver assessed as total compound-derived radioactivity at 5 mg/kg, iv administered as single bolus dose […]; format: ADME, organism-based; set-up: dose 5 mg/kg, route intravenous; conditions: in vivo; in short: as §2
[9] = tested on: Liver; experiment: AUC (0 to 24 hrs) in F344 rat liver at 5 mg/kg, iv administered as single bolus dose; format: ADME, organism-based; set-up: time < 24 hr, dose 5 mg/kg, route intravenous; conditions: in vivo
In short: (§4)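 Male F344 rats, 10–11 weeks, 223.6–243.8 g, given one IV dose of [¹⁴C]anidulafungin, 5 mg/kg, over about 5 min. Tissues and blood sampled at 0.083–72 h (n = 3 rats per time). Parent drug measured by HPLC; LLOQ/ULOQ were 20/5,120 ng/ml for plasma and 220/56,320 ng/g for tissue. Noncompartmental parameters taken from the composite mean profile.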

[10] = Tmax in F344 rat liver at 5 mg/kg, iv administered as single bolus dose by HPLC method; format: ADME, organism-based; set-up: dose 5 mg/kg, route intravenous
In short: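 F344 males, 10 to 11 weeks old and 223.6 to 243.8 g, got a single 5 mg/kg iv dose of [14C]anidulafungin over about 5 min. Plasma and tissues were collected predose and at 0.083 to 72 h, n = 3 per time point. Parent drug was quantified by HPLC-UV, with LLOQ/ULOQ of 20/5,120 ng/ml in plasma and 220/56,320 ng/g in tissue. Noncompartmental parameters came from a composite mean concentration-time profile.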

[11] = Cmax in F344 rat skin at 5 mg/kg, iv administered as single bolus dose after 30 min by HPLC method; format: ADME, organism-based, Zone of skin; set-up: dose 5 mg/kg, route intravenous; in short: as §4
[12] = tested on: Liver; experiment: Drug level in Long Evans rat liver assessed as high disposition of radioactivity per gram of tissue at 5 mg/kg, iv administered as single bolus dose measured 6 hrs postdose by autoradiography; format: ADME, organism-based; set-up: dose 5 mg/kg, route intravenous; conditions: in vivo; in short: as §1
[13] = tested on: Muscle tissue; experiment: AUC (0 to infinity) in F344 rat muscle at 5 mg/kg, iv administered as single bolus dose; format: ADME, organism-based; set-up: dose 5 mg/kg, route intravenous, time infinity; conditions: in vivo; in short: as §4
[14] = tested on: Zone of skin; experiment: AUC (0 to infinity) in F344 rat skin at 5 mg/kg, iv administered as single bolus dose; format: ADME, organism-based; set-up: time infinity, dose 5 mg/kg, route intravenous; conditions: in vivo; in short: as §4
[15] = tested on: Liver; experiment: Drug level in Long Evans rat liver assessed as low disposition of radioactivity per gram of tissue at 5 mg/kg, iv administered as single bolus dose measured 12 hrs postdose by autoradiography; format: ADME, organism-based; set-up: dose 5 mg/kg, route intravenous; conditions: in vivo; in short: as §1
[16] = tested on: Kidney; experiment: Drug level in Long Evans rat kidney assessed as low disposition of radioactivity per gram of tissue at 5 mg/kg, iv administered as single bolus dose measured 12 hrs postdose by autoradiography; format: ADME, organism-based; set-up: dose 5 mg/kg, route intravenous; conditions: in vivo; in short: as §1
[17] = tested on: Cerebrospinal fluid; experiment: Drug level in Long Evans rat cerebrospinal fluid assessed as radioactivity per gram of tissue at 5 mg/kg, iv administered as single bolus dose measured 12 hrs postdose by autoradiography; format: ADME, organism-based; set-up: dose 5 mg/kg, route intravenous; conditions: in vivo; in short: as §1
[18] = tested on: Muscle tissue; experiment: Drug level in Long Evans rat muscle assessed as radioactivity per gram of tissue at 5 mg/kg, iv administered as single bolus dose measured 24 hrs postdose by autoradiography; format: ADME, organism-based; set-up: dose 5 mg/kg, route intravenous; conditions: in vivo
In short: (§5)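 Male pigmented Long Evans (HsdBlu:LE) rats, 7.5 weeks old and 202 to 217 g, got a single iv dose of [14C]anidulafungin at 5 mg/kg. One rat per time point (0.5, 6, 12, 24, 72, 168 h) was euthanised by isoflurane and cardiac-puncture exsanguination. Sagittal whole-body sections were quantified by phosphorimaging. Samples were thickness-corrected, and concentrations (μg eq/g) were interpolated from least-squares standard curves.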

[19] = tested on: Blood; experiment: Drug level in Long Evans rat blood assessed as radioactivity per gram of tissue at 5 mg/kg, iv administered as single bolus dose measured 24 hrs postdose by autoradiography; format: ADME, organism-based; set-up: dose 5 mg/kg, route intravenous; conditions: in vivo; in short: as §1
[20] = tested on: Cerebrum; experiment: Drug level in Long Evans rat cerebrum assessed as radioactivity per gram of tissue at 5 mg/kg, iv administered as single bolus dose measured 24 hrs postdose by autoradiography; format: ADME, organism-based; set-up: dose 5 mg/kg, route intravenous; conditions: in vivo; in short: as §1
[21] = tested on: Kidney; experiment: Drug level in Long Evans rat kidney assessed as high disposition of radioactivity per gram of tissue at 5 mg/kg, iv administered as single bolus dose measured 72 hrs postdose by autoradiography; format: ADME, organism-based; set-up: dose 5 mg/kg, route intravenous; conditions: in vivo; in short: as §1
[22] = tested on: Muscle tissue; experiment: Drug level in Long Evans rat muscle assessed as radioactivity per gram of tissue at 5 mg/kg, iv administered as single bolus dose measured 72 hrs postdose by autoradiography; format: ADME, organism-based; set-up: dose 5 mg/kg, route intravenous; conditions: in vivo; in short: as §5
[23] = tested on: Kidney; experiment: Drug level in Long Evans rat kidney assessed as high disposition of radioactivity per gram of tissue at 5 mg/kg, iv administered as single bolus dose measured 168 hrs postdose by autoradiography; format: ADME, organism-based; set-up: dose 5 mg/kg, route intravenous; conditions: in vivo; in short: as §1
[24] = tested on: Zone of skin; experiment: Drug level in Long Evans rat skin assessed as radioactivity per gram of tissue at 5 mg/kg, iv administered as single bolus dose measured 168 hrs postdose by autoradiography; format: ADME, organism-based; set-up: dose 5 mg/kg, route intravenous; conditions: in vivo; in short: as §5
[25] = tested on: Cerebrum; experiment: Drug level in Long Evans rat cerebrum assessed as radioactivity per gram of tissue at 5 mg/kg, iv administered as single bolus dose measured 168 hrs postdose by autoradiography; format: ADME, organism-based; set-up: dose 5 mg/kg, route intravenous; conditions: in vivo; in short: as §1
[26] = tested on: Rattus norvegicus; experiment: Volume of distribution in F344 rat assessed as total compound-derived radioactivity at 5 mg/kg, iv administered as single bolus dose; format: ADME, organism-based; set-up: dose 5 mg/kg, route intravenous; conditions: in vivo; in short: as §2

CCCCCOc1ccc(-c2ccc(-c3ccc([14C](=O)N[C@H]4C[C@@H](O)[C@@H](O)NC(=O)[C@@H]5[C@@H](O)[C@@H](C)CN5C(=O)[C@H]([C@@H](C)O)NC(=O)[C@H]([C@H](O)[C@@H](O)c5ccc(O)cc5)NC(=O)[C@@H]5C[C@@H](O)CN5C(=O)[C@H]([C@@H](C)O)NC4=O)cc3)cc2)cc1 [14C-ANIDULAFUNGIN]
Drug uptake [1]: 9.18 ugequiv | t1/2 [2]: 53.8 h | t1/2 [3]: 56.6 h | AUC [4]: 1152.68 ugequiv.hr/g | AUC [5]: 0.61 ugequiv.hr/g | AUC [6]: 203.14 ugequiv.hr/g | AUC [7]: 131.77 ugequiv.hr/g | Tmax [8]: 8 h | AUC [9]: 586.44 µg·h/g | Tmax [10]: 4.98 min | Cmax [11]: 4020 ng/g | Drug uptake [12]: 29.1 ugequiv | AUC [13]: 57.35 µg·h/g | AUC [14]: 124.11 µg·h/g | Drug uptake [15]: 15.03 ugequiv | Drug uptake [16]: 7.54 ugequiv | Drug uptake [17]: 3.82 ugequiv | Drug uptake [18]: 1.17 ugequiv | Drug uptake [19]: 2.27 ugequiv | Drug uptake [20]: 0.26 ugequiv | Drug uptake [21]: 7.32 ugequiv | Drug uptake [22]: 0.43 ugequiv | Drug uptake [23]: 2.57 ugequiv | Drug uptake [24]: 2.48 ugequiv | Drug uptake [25]: 0.6 ugequiv | Vd [26]: 0.2 L/kg
